Test results: ChEMBL document CHEMBL4052819 (2017)
≈ marks a conversion by molar mass, not a printed value. Calls of active or inactive are those of the source. The calls are words filed in the database; no cut-off is given here. Non-standard residues stand in square brackets, D forms with d. Residues, ends and D or L forms follow the SMILES beside them. *: point of attachment. Octanoyl = CCCCCCCC(=O)*; Dab = NCC[C@H](N)C(=O)O

Assays:
Pseudomonas aeruginosa [1] = assay: Bactericidal activity against Pseudomonas aeruginosa ATCC 27853 after 60 mins in presence of LPS; assay type: functional
Outline: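 P. aeruginosa at ~10^6 CFU/mL in TSB with E. coli O111:B4 LPS (final 10, 25, 50 or 100 μg/mL), then compound at final 16 μg/mL. Incubated 37 °C, 200 rpm, 60 min; survivors counted on TSA. Three independent experiments, one replicate each.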

Klebsiella pneumoniae [2] = assay: Antibacterial activity against Klebsiella pneumoniae ATCC 13883 after 18 to 20 hrs by broth microdilution method; assay type: functional
Escherichia coli [3] = assay: Antibacterial activity against Escherichia coli ATCC 25922 in presence of 100% serum after 6 hrs by broth microdilution method; assay type: functional; conditions: ATCC 25922, 6 h
Outline: (§1)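 Serum stability: compound added to 100% human serum at final 64 μg/mL, held at 37 °C, sampled at 0, 6, 12 and 24 h. […] Residual activity compared with untreated control.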

Staphylococcus aureus [4] = assay: Antibacterial activity against Staphylococcus aureus ATCC 29213 after 18 to 20 hrs in presence of 95% serum by broth microdilution method; assay type: functional
Outline: (§2)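 Same microdilution with human serum as medium: compound 2-fold diluted in 100% serum, mixed 1:1 with 90% serum holding ~1.5 × 10^5 CFU/mL, giving 95% serum and final 0.5–64 μg/mL. MIC read as no visible growth after incubation as for the broth test.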

Staphylococcus aureus [5] = assay: Bactericidal activity against Staphylococcus aureus ATCC 29213; assay type: functional; conditions: read-out: MBC99.9
Outline: (§3)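 MBC from MIC plates at end point: 50 μL from each well with no visible growth plated on tryptic soy agar and counted. MBC taken as lowest concentration giving ≥99.9% fall in viable count relative to initial inoculum. Three independent experiments, one replicate each.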

Escherichia coli [6] = assay: Antibacterial activity against Escherichia coli ATCC 25922 after 18 to 20 hrs by broth microdilution method; assay type: functional
Outline: (§4)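 Broth microdilution in tryptic soy broth: 2-fold dilutions mixed 1:1 with ~1.5 × 10^5 CFU/mL inoculum, final 0.5–32 μg/mL; 37 °C, 18–20 h. MIC taken as lowest concentration giving no visible growth. At least three independent experiments, one replicate each.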

Klebsiella pneumoniae [7] = assay: Bactericidal activity against Klebsiella pneumoniae ATCC 13883; assay type: functional; conditions: read-out: MBC99.9; outline: as §3
Acinetobacter baumannii [8] = assay: Antibacterial activity against Acinetobacter baumannii ATCC 19606 after 18 to 20 hrs by broth microdilution method; assay type: functional; conditions: ATCC 19606 = CIP 70.34 = JCM 6841
Escherichia coli [9] = assay: Antibacterial activity against Escherichia coli ATCC 25922 in presence of 100% serum after 24 hrs by broth microdilution method; assay type: functional; conditions: ATCC 25922, 24 h; outline: as §1
Pseudomonas aeruginosa [10] = assay: Bactericidal activity against Pseudomonas aeruginosa ATCC 27853; assay type: functional; conditions: read-out: MBC99.9; outline: as §3
Escherichia coli [11] = assay: Antibacterial activity against Escherichia coli ATCC 25922 in presence of 100% serum measured immediately post compound addition in serum by broth microdilution method; assay type: functional; outline: as §1
Pseudomonas aeruginosa [12] = assay: Antibacterial activity against Pseudomonas aeruginosa ATCC 27853 after 18 to 20 hrs by broth microdilution method; assay type: functional; outline: as §4
Staphylococcus aureus [13] = assay: Bactericidal activity against methicillin-resistant Staphylococcus aureus ATCC 43300; assay type: functional; conditions: read-out: MBC99.9
Outline: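 MBC taken at the end of the MIC test: 50 μL from each well without visible growth plated on tryptic soy agar. MBC = lowest concentration giving ≥99.9% reduction in viable cells relative to the initial inoculum. Three independent experiments, one replicate each.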

Enterococcus faecium [14] = assay: Antibacterial activity against Enterococcus faecium ATCC 19434 after 18 to 20 hrs by broth microdilution method; assay type: functional; outline: as §4
Staphylococcus aureus [15] = assay: Antibacterial activity against Staphylococcus aureus ATCC 29213 after 18 to 20 hrs by broth microdilution method; assay type: functional; outline: as §4
Staphylococcus aureus [16] = assay: Antibacterial activity against methicillin-resistant Staphylococcus aureus ATCC 43300 after 18 to 20 hrs by broth microdilution method; assay type: functional
Outline: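 Broth microdilution in tryptic soy broth: 2-fold dilutions mixed 1:1 with ~1.5 × 10^5 CFU/mL bacterial suspension in TSB, final 0.5–32 μg/mL, 37 °C for 18–20 h. MIC = lowest concentration with no visible growth. At least three independent experiments, one replicate each.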

Escherichia coli [17] = assay: Bactericidal activity against Escherichia coli ATCC 25922; assay type: functional; conditions: read-out: MBC99.9; outline: as §3
Acinetobacter baumannii [18] = assay: Bactericidal activity against Acinetobacter baumannii ATCC 19606; assay type: functional; conditions: ATCC 19606 = CIP 70.34 = JCM 6841, read-out: MBC99.9; outline: as §3
Enterococcus faecium [19] = assay: Bactericidal activity against Enterococcus faecium ATCC 19434; assay type: functional; conditions: read-out: MBC99.9; outline: as §3
Escherichia coli [20] = assay: Antibacterial activity against Escherichia coli ATCC 25922 in presence of 100% serum after 12 hrs by broth microdilution method; assay type: functional; conditions: ATCC 25922, 12 h; outline: as §1
Escherichia coli [21] = assay: Antibacterial activity against Escherichia coli ATCC 25922 after 18 to 20 hrs in presence of 95% serum by broth microdilution method; assay type: functional; outline: as §2
Acinetobacter baumannii [22] = assay: Potentiation of rifampicin-mediated antibacterial activity against Acinetobacter baumannii ATCC 19606 assessed as decrease in rifampicin MIC at 4 ug/ml by checkerboard method relative to control; assay type: functional, ATCC 19606 = CIP 70.34 = JCM 6841
Klebsiella pneumoniae [23] = assay: Potentiation of rifampicin-mediated antibacterial activity against Klebsiella pneumoniae ATCC 13883 assessed as decrease in rifampicin MIC at 2 ug/ml by checkerboard method relative to control; assay type: functional
Acinetobacter baumannii [24] = assay: Potentiation of vancomycin-mediated antibacterial activity against Acinetobacter baumannii ATCC 19606 assessed as decrease in vancomycin MIC at 4 ug/ml by checkerboard method relative to control; assay type: functional, ATCC 19606 = CIP 70.34 = JCM 6841
Klebsiella pneumoniae [25] = assay: Potentiation of ampicillin-mediated antibacterial activity against Klebsiella pneumoniae ATCC 13883 assessed as decrease in ampicillin MIC at 4 ug/ml by checkerboard method relative to control; assay type: functional
Klebsiella pneumoniae [26] = assay: Potentiation of erythromycin-mediated antibacterial activity against Klebsiella pneumoniae ATCC 13883 assessed as decrease in erythromycin MIC at 4 ug/ml by checkerboard method relative to control; assay type: functional
Klebsiella pneumoniae [27] = assay: Potentiation of clarithromycin-mediated antibacterial activity against Klebsiella pneumoniae ATCC 13883 assessed as decrease in clarithromycin MIC at 4 ug/ml by checkerboard method relative to control; assay type: functional
Acinetobacter baumannii [28] = assay: Potentiation of clarithromycin-mediated antibacterial activity against Acinetobacter baumannii ATCC 19606 assessed as decrease in clarithromycin MIC at 4 ug/ml by checkerboard method relative to control; assay type: functional, ATCC 19606 = CIP 70.34 = JCM 6841
Acinetobacter baumannii [29] = assay: Potentiation of ampicillin-mediated antibacterial activity against Acinetobacter baumannii ATCC 19606 assessed as decrease in ampicillin MIC at 4 ug/ml by checkerboard method relative to control; assay type: functional, ATCC 19606 = CIP 70.34 = JCM 6841
Acinetobacter baumannii [30] = assay: Potentiation of rifampicin-mediated antibacterial activity against Acinetobacter baumannii ATCC 19606 assessed as rifampicin MIC at 2 ug/ml by checkerboard method (reference value: 16 ug/ml); assay type: functional; conditions: ATCC 19606 = CIP 70.34 = JCM 6841
Klebsiella pneumoniae [31] = assay: Potentiation of vancomycin-mediated antibacterial activity against Klebsiella pneumoniae ATCC 13883 assessed as decrease in vancomycin MIC at 4 ug/ml by checkerboard method relative to control; assay type: functional
Acinetobacter baumannii [32] = assay: Potentiation of erythromycin-mediated antibacterial activity against Acinetobacter baumannii ATCC 19606 assessed as decrease in erythromycin MIC at 4 ug/ml by checkerboard method relative to control; assay type: functional, ATCC 19606 = CIP 70.34 = JCM 6841
Klebsiella pneumoniae [33] = assay: Potentiation of rifampicin-mediated antibacterial activity against Klebsiella pneumoniae ATCC 13883 assessed as rifampicin MIC at 2 ug/ml by checkerboard method (reference value: 16 ug/ml); assay type: functional

CCCCCCCC(=O)N[C@@H](CCN)C(=O)N[C@H](C(=O)N[C@@H](CCN)C(=O)N[C@H](Cc1ccccc1)C(=O)N[C@@H](CC(C)C)C(=O)N[C@@H](CCN)C(=O)N[C@@H](C(=O)N[C@@H](CC(C)C)C(=O)N[C@@H](CO)C(N)=O)C(C)C)[C@@H](C)CC (Octanoyl-[Dab]I[Dab][dF]L[Dab][dV]LS-NH2)
Activity (Pseudomonas aeruginosa [1]): inactive | MIC (Klebsiella pneumoniae [2]): 8 to 16 µg/mL (≈ 7.17 to 14.3 µM) | MIC (Escherichia coli [3]): 8 µg/mL | MIC (Staphylococcus aureus [4]): 16 to 32 µg/mL | MBC (Staphylococcus aureus [5]): 16 µg/mL (≈ 14.3 µM) | MIC (Escherichia coli [6]): 2 to 4 µg/mL (≈ 1.79 to 3.58 µM) | MBC (Klebsiella pneumoniae [7]): 8 to 16 µg/mL (≈ 7.17 to 14.3 µM) | MIC (Acinetobacter baumannii [8]): 16 µg/mL (≈ 14.3 µM) | MIC (Escherichia coli [9]): 8 µg/mL | MBC (Pseudomonas aeruginosa [10]): 8 to 16 µg/mL (≈ 7.17 to 14.3 µM) | MIC (Escherichia coli [11]): 8 µg/mL | MIC (Pseudomonas aeruginosa [12]): 2 µg/mL (≈ 1.79 µM) | MBC (Staphylococcus aureus [13]): 8 to 32 µg/mL (≈ 7.17 to 28.7 µM) | MIC (Enterococcus faecium [14]): 16 µg/mL (≈ 14.3 µM) | MIC (Staphylococcus aureus [15]): 8 to 16 µg/mL (≈ 7.17 to 14.3 µM) | MIC (Staphylococcus aureus [16]): 8 to 16 µg/mL (≈ 7.17 to 14.3 µM) | MBC (Escherichia coli [17]): 16 µg/mL (≈ 14.3 µM) | MBC (Acinetobacter baumannii [18]): 16 to 32 µg/mL (≈ 14.3 to 28.7 µM) | MBC (Enterococcus faecium [19]): 16 to 32 µg/mL (≈ 14.3 to 28.7 µM) | MIC (Escherichia coli [20]): 8 µg/mL | MIC (Escherichia coli [21]): 8 µg/mL

CCCCCCCC(=O)N[C@@H](CCN)C(=O)N[C@H](C(=O)N[C@@H](CCN)C(=O)N[C@H](Cc1ccccc1)C(=O)N[C@@H](CC(C)C)C(=O)N[C@@H](CCN)C(=O)N[C@@H](C(=O)N[C@@H](CC(C)C)C(=O)N[C@@H](CCN)C(N)=O)C(C)C)[C@@H](C)CC (Octanoyl-[Dab]I[Dab][dF]L[Dab][dV]L[Dab]-NH2)
Activity (Pseudomonas aeruginosa [1]): inactive | MIC (Klebsiella pneumoniae [2]): > 32 µg/mL | MIC (Escherichia coli [3]): 2 µg/mL | MIC (Staphylococcus aureus [4]): 16 µg/mL | fold change (FC) (Acinetobacter baumannii [22]): 8192 | MIC (Escherichia coli [6]): 4 to 16 µg/mL (≈ 3.54 to 14.2 µM) | fold change (FC) (Klebsiella pneumoniae [23]): >=8192 | fold change (FC) (Acinetobacter baumannii [24]): 64 - 128 | MIC (Acinetobacter baumannii [8]): ≥ 32 µg/mL | MIC (Escherichia coli [9]): 2 µg/mL | MBC (Pseudomonas aeruginosa [10]): 16 µg/mL (≈ 14.2 µM) | MIC (Escherichia coli [11]): 1 to 2 µg/mL | fold change (FC) (Klebsiella pneumoniae [25]): 1 | fold change (FC) (Klebsiella pneumoniae [26]): 512 | MIC (Pseudomonas aeruginosa [12]): 2 to 4 µg/mL (≈ 1.77 to 3.54 µM) | fold change (FC) (Klebsiella pneumoniae [27]): 2048 | fold change (FC) (Acinetobacter baumannii [28]): 4096 - 8192 | fold change (FC) (Acinetobacter baumannii [29]): 16 - 32 | MIC (Enterococcus faecium [14]): 32 µg/mL (≈ 28.3 µM) | MIC (Acinetobacter baumannii [30]): 0.0019 µg/mL | MIC (Staphylococcus aureus [15]): > 32 µg/mL | MIC (Staphylococcus aureus [16]): 32 µg/mL (≈ 28.3 µM) | fold change (FC) (Klebsiella pneumoniae [31]): 2 | fold change (FC) (Acinetobacter baumannii [32]): 128 - 256 | MIC (Escherichia coli [20]): 1 to 2 µg/mL | MIC (Escherichia coli [21]): 2 to 4 µg/mL | MIC (Klebsiella pneumoniae [33]): 0.0019 to 0.0039 µg/mL
